Screens: PubChem BioAssay, several laboratories
Shown are actives, neighbours in structure and some others; about 2.9% of the full set was active somewhere.
Wee1 degr inh: Wee1 degradation inhibitors, primary screen, cell-based, HeLa, Wee1K328M-luciferase, luminescence | Wee1-like protein kinase (Homo sapiens), P30291 | HeLa Luc-Wee1K328M stability; 100% = proteasome inhibitor MG132 effect | reporter increase, % at 5 µM | actives 1.2% (n = 220,000) | AID 1321, 2008;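 active = activation above the mean of all tested compounds plus 3 SD, set per screening run, cut at about 8.8% in these data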;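 also: cells exposed to compound for 20 h before luminescence read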
RanGTP-Impb inh: inhibitors of RanGTP-importin-beta interaction, primary screen, biochemical, FRET, CFP-Ran, YFP-importin-beta, homogeneous; Ran GTPase (GTP-bound) - importin-beta complex; cell-free CFP-Ran/YFP-importin-beta FRET ratio; inhibition, % (test concentration not listed); actives 1.1% (n = 300,000); AID 2216, 2009;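 active = more than half of the replicate wells show a fall in the fluorescence ratio signal beyond about 16%, limit read from the data, passing the limit was not always enough; inconclusive = exactly half of the replicate wells pass the set limit; inactive = fewer than half of replicates pass the limit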
Runt-SMMHC FRET: inhibitors of RUNX1 Runt–CBFb-SMMHC binding, primary screen, biochemical, FRET, Cerulean-Runt, Venus-CBFb-SMMHC, uHTS | Runt-related transcription factor 1 (Homo sapiens) + Core-binding factor subunit beta … | Cerulean-Runt/Venus-CBFb-SMMHC FRET ratio 530/480, 1 h | inhibition, % at 20 µM | actives 0.74% (n = 220,000);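 active = mean inhibition across duplicate retests at 20 µM reaching about 50%, limit read from the data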;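 also: inhibitors lower the FRET ratio by blocking Runt binding to CBFb-SMMHC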
AI-2 QS modul: Vibrio harveyi AI-2 quorum sensing modulators, primary screen, JMH597 strain, luminescence/OD600 ratio. Vibrio harveyi JMH597 AI-2 luminescence/OD600 ratio, 9 h; stronger effect = lower value; strain lacks LuxN and CqsS sensors; 0 = neutral-control median. actives 0.4% (n = 300,000). AID 2094, 2009. activity change, % at 7.5 µM; in the data active = activity change below about -75%, passing the limit was not always enough; inconclusive = no clear call, values can overlap the other calls;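 also: luminescence divided by OD600 gain over 9 h not by final OD600 alone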
Runt-CBFb FRET: inhibitors of RUNX1 Runt–CBFb binding, primary screen, biochemical, FRET, Cerulean-Runt, Venus-CBFb, uHTS; Cerulean-Runt/Venus-CBFb FRET ratio 530/480, 1 h; inhibition, % at 20 µM; actives 0.46% (n = 220,000); AID 1496, 2009;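 active = inhibition over about 50% at 20 µM in the single-dose screen, limit read from the data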
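Assay system: Cerulean-Runt domain / Medium: Tris 50 mM pH 7.5, KCl, K2SO4, 0.01% BSA / Timing: protein complex preformed 1 h, compound exposure 1 h, room temperature, dark / Measured by: FRET, excitation 422 nm, emission at 530 and 480 nm / Evaluation: loss of energy transfer signal / Control set: 5 µM unlabeled CBFb as full-inhibition high control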
KLK7 zymogen act: proKLK7 zymogen activators, primary screen, biochemical, fluorescence intensity. Kallikrein-7 (Homo sapiens), P49862. purified proKLK7, EDANS-DABCYL substrate fluorescence; 100% is mature enzyme control, 0% vehicle. activation, % at 7 µM. actives 0.9% (n = 370,000). AID 652039, 2013;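 active = activation above the mean of all tested compounds plus 3 SD, computed per campaign excluding outliers beyond control limits, cut at about 13% in these data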
Target sequence (P49862 whole entry, looked up): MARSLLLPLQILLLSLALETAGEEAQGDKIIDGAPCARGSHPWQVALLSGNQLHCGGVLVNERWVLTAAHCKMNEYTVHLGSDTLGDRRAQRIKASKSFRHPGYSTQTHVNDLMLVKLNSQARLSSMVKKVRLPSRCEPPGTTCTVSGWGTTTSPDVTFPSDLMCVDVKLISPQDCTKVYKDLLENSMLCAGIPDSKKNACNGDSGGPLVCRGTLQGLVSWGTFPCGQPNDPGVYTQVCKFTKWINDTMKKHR
YIC counter: YIC intramolecular FRET probe signal interference, dose response, counter-screen for RanGTP-importin-beta inhibitor project, biochemical, fluorescence FRET | actives 40% (n = 1,000) | IC50, µM | Purified YIC probe, intramolecular FRET ratio YFP/CFP | AID 435026, 2010 | shares compounds with RanGTP-Impb inh;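 active = fitted half-maximal inhibitory concentration no more than tenfold above the top dose tested; inconclusive = flat fit with 30 to 70% activity, or poor fit; inactive = half-maximal concentration beyond tenfold above the top dose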
A number is an active result; . = inactive; ? = inconclusive; / = no result given.

SMILES | Wee1 degr inh | RanGTP-Impb inh | Runt-SMMHC FRET | AI-2 QS modul | Runt-CBFb FRET | KLK7 zymogen act | YIC counter
COc1ccc(Nc2c3c(nc4ccccc24)CCC3)cc1 | / | . | / | . | / | . | /
CNc1cncc(-c2cc(C)c(O)c(C)c2)n1 | / | / | / | / | / | . | /
OCCN1CCN(c2ncnc3c2sc2nc(N4CCOCC4)c4c(c23)CCC4)CC1 | . | . | . | . | . | . | /
CC(C)(C)OC(=O)C[C@@H]1C/C=C\C[C@@H](CC(=O)N(CCO)Cc2ccccc2)C(=O)N2CCC[C@@H]2COC1=O | / | / | / | / | / | . | /
CCOC(=O)CSc1nnc(CSc2nc3sc4c(c3c(=O)[nH]2)CCCC4)n1-c1ccccc1 | . | 32 | . | . | . | . | .
COc1ccc(NC(=O)Cn2c(=O)n(-c3ccc(CC(=O)NCc4ccco4)cc3)c(=O)c3ccccc32)cc1 | . | . | . | . | . | . | /
Cc1ccc(-c2cc(C(=O)NN=Cc3cccc4ccccc34)[nH]n2)cc1C | / | / | / | / | / | . | /
CCN1CCc2c(sc(NC(=O)C3CCCCC3)c2C(=O)OC)C1 | / | 42 | / | . | / | . | .
Clc1ccc(-c2ncc3ccccn23)cc1 | . | 26 | / | . | / | . | .
COc1ccc(NC(=O)c2sc3nc(-c4cccnc4)ccc3c2N)cc1 | . | . | . | . | . | . | /
COc1cccc(C(=O)N2CCC[C@@H]2C(=O)N2CCC[C@@H]2C(=O)NCc2ccccc2Cl)c1 | / | / | / | / | / | . | /
CSc1nsc(/C=C/Nc2ccc(C)cc2)c1C#N | . | 23.8 | . | . | . | . | .
Oc1c(C(Nc2nc3ccccc3s2)c2ccco2)ccc2cccnc12 (configuration not stated) | . | 21.6 | . | . | . | . | .
CC(NC(=O)c1ccc2c(c1)OCO2)C(c1cccs1)N1CCN(c2ccccc2)CC1 (configuration not stated) | . | ? | . | . | . | . | /
COCCOc1cc(NC(=O)c2ccccc2)c(Cl)cc1Cl | . | . | . | . | . | . | /
Cc1ccc2nc(N3CCN(Cc4nnnn4Cc4ccccc4)CC3)c(C#N)cc2c1 | . | 17 | 62 | . | . | . | 22
COC(=O)C1=CN(Cc2cccs2)C=C(C(=O)OC)C1c1ccc(OC)cc1OC | . | 40 | 91 | . | 105 | . | 7
CCN(CC)Cc1c(CC(C)C)oc(C)c1C(=O)O | . | 21 | . | . | . | . | .
COc1ccc(NC(=O)CN2C(=O)CC(C)S(=O)(=O)c3ccccc32)cc1 (configuration not stated) | / | 17.6 | / | . | / | . | .
COC(=O)[C@]12C[C@H](CC(=O)NCCc3ccccc3OC)C(=O)N(Cc3ccc(Cl)cc3Cl)C1=C[C@H](COCc1ccccc1)O[C@@H]2C | / | / | / | / | / | . | /
COc1cc(-c2nc3cnccn3c2Nc2ccc(C(C)C)cc2)ccc1O | . | 32 | . | . | . | . | .
CC(C)(C)Nc1nc(SCC(=O)Nc2ccccc2)nc(N2CCOCC2)n1 | . | 21 | . | . | . | . | .
O=C(C[C@H]1C[C@H](C(=O)N2CCOCC2)[C@@]2(CCC3CCCC3)c3[nH]c4cc(-c5ccco5)ccc4c3CCN2C1=O)NCCCn1ccnc1 | / | / | / | / | / | . | /
